# Shown are actives, neighbours in structure and some others; about 2.9% of the full set was active somewhere.
# S100A4 MyoIIA = inhibitors of S100A4-myosin IIA peptide binding, primary screen, biochemical, fluorescence polarization, TAMRA-MyoIIA peptide; Protein S100-A4 (Homo sapiens), P26447; inhibition, % at 10.7 µM; 360,000 tested, 0.14% active; AID 652163, 2013;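 active = mean inhibition of at least 70% across replicates, with every replicate also reaching that level; inconclusive = mean inhibition reaches 70% but some replicates fall short; inactive = mean inhibition below 70%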
# Target sequence (P26447 whole entry, looked up): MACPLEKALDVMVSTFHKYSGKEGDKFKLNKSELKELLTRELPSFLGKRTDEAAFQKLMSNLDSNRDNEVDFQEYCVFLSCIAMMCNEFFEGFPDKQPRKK
#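 Material: S100A4 monomer protein | Medium: HEPES pH 7.2 with CaCl2, KCl, NaCl, DTT, Triton | Reagent: Labelled myosin peptide probe, 5 nM | Doses: One dose per compound | Times: 5 min incubation before reading | Benchmarks: Neutral control DMSO, positive control TFP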
# Statin myotox sup = suppressors of statin myotoxicity in C2C12 myotubes, primary screen, cell-based, single point, plate reader | rescue of ATP level, % at 7.49 µM | 330,000 tested, 0.78% active | C2C12 myotubes + simvastatin, ATP luminescence, 48 h; scaled: DMSO 0, geranylgeraniol control 100;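 active = mean ATP rescue above about 67%, or every replicate alone reaching that limit, limit read from the data, passing the limit was not always enough; inconclusive = no clear call, values can overlap the other calls; inactive = mean under the limit and some replicate under it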;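 note: myotubes were challenged with 10 µM simvastatin during compound exposure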
# DENV2 CPE rescue = inhibitors of DENV2 cytopathic effect, primary screen, cell-based, plate reader, single concentration; AID 651640, 2012; DENV2-infected cells, cytopathic effect rescue; 350,000 tested, 1.7% active; CPE inhibition, % at 9.99 µM; in the data active = CPE inhibition above about 20%, passing the limit was not always enough; inconclusive = no clear call, values can overlap the other calls; tested in BHK-21 cells;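 note: 0% = median of neutral control wells and 100% = median of positive control wells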
# SIRT5 block = SIRT5 desuccinylase inhibitors, primary screen, biochemical, fluorescence imaging, single point, set 5. Purified SirT5, succinyl-peptide AMC, trypsin-coupled fluorescence. NAD-dependent protein deacylase sirtuin-5, mitochondrial (Homo sapiens), Q9NXA8. 330,000 tested, 1.1% active. inhibition, % at 15 µM; in the data active = inhibition above about 15%; inconclusive = no clear call, values can overlap the other calls
# Target sequence (Q9NXA8 whole entry, looked up): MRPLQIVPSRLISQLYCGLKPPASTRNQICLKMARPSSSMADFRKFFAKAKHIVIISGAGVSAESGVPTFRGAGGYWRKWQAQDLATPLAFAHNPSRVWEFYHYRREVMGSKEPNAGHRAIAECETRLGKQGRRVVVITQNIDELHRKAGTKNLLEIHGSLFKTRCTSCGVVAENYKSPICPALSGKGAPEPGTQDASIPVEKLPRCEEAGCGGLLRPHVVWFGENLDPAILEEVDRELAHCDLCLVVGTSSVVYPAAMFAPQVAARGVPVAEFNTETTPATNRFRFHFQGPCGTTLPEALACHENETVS
# PGC1a acetyl inh = inhibitors of PGC1a acetylation signal, primary screen, cell-based, U2OS, AlphaScreen, inhibitor mode; AlphaScreen anti-acetyl-lysine; with virally co-expressed GCN5 acetyltransferase; inhibition, % at 15.6 µM; 350,000 tested, 0.17% active;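 active = every replicate shows inhibition of at least 40%; inconclusive = mean inhibition at least 40% but some replicate below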;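 note: 0% = neutral control wells and 100% = positive control wells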
# Starred values were filed as active, the others as inactive; ? = inconclusive; nt = not tested or not shown.
SMILES,S100A4 MyoIIA,Statin myotox sup,DENV2 CPE rescue,SIRT5 block,PGC1a acetyl inh
C[C@H](CO)N1C[C@H](C)[C@H](CN(C)Cc2ccc(Cl)c(Cl)c2)Oc2ccc(NC(=O)Cc3ccccc3)cc2CC1=O,-15,13,-17,6,-6
O=c1cc(N2CCOCC2)[nH]c(=O)n1C1CCCCC1,nt,122*,nt,nt,-4
O=C(c1ccc(F)cc1)N1CC(=O)N2[C@H](CO)[C@@H](c3ccc(C#CC4CCCC4)cc3)[C@@H]2C1,5,nt,?,-3,0
C[C@H](CO)N1C[C@H](C)[C@H](CN(C)C(=O)Nc2ccc3c(c2)OCO3)OCCCC[C@H](C)Oc2ccc(NC(=O)CCC(F)(F)F)cc2C1=O,-4,nt,5,-7,-10
COCC(=O)N1[C@H](CO)[C@@H](c2ccc(-c3cccc(F)c3)cc2)C12CN(C(=O)C1CC1)C2,-23,nt,5,-3,-2
C[C@@H]1CN([C@H](C)CO)C(=O)c2cc(-c3ccc(C#N)cc3)cnc2O[C@H]1CN(C)Cc1ccncc1,-25,-24,12,-2,-1
CCCCNC(=O)c1nn2c(C(F)(F)F)cc(-c3ccccc3)nc2c1Br,0,-55,38*,2,nt
CCC(=O)Nc1ccc2c(c1)C(=O)N(C)[C@@H]1CC[C@H](CC(=O)NCc3ccc(OC)cc3)O[C@@H]1CO2,1,-7,14,2,-13
COc1ccccc1C(=O)N1C[C@@H]2[C@H](c3ccccc31)[C@H](CO)N2C(=O)C1CCCC1,-3,13,22*,0,-10
COc1ccc2c3c([nH]c2c1)[C@H](CO)N(Cc1cc(F)ccc1F)CC31CN(C(=O)CN(C)C)C1,?,nt,26*,-1,-3
C[C@@H]1CN([C@@H](C)CO)C(=O)c2cccc(NS(=O)(=O)c3cccs3)c2O[C@H]1CN(C)Cc1ccc(C(=O)Nc2ccccc2N)cc1,3,nt,2,nt,-5
CCCNC(=O)N(C)C[C@@H]1Oc2cc(C#CC3CC3)ccc2S(=O)(=O)N([C@H](C)CO)C[C@H]1C,-3,12,?,3,-22
CCCCCC(=O)N1C[C@@H](O)[C@H](n2cc(C3CC3)nn2)C[C@@H]1c1ccccc1,3,-3,-7,nt,-26
Cc1cc(Cc2cc(C)c(N)cc2C)c(C)cc1N,3,12,-1,21*,-2
COc1ccc(S(=O)(=O)Nc2ccc3c(c2)C(=O)N([C@@H](C)CO)C[C@@H](C)[C@@H](CN(C)CC2CCCCC2)OCCCC[C@H](C)O3)cc1,nt,nt,2,nt,1
C[C@@H]1CCCCO[C@@H](CN(C)S(=O)(=O)c2ccc(F)cc2)[C@@H](C)CN([C@@H](C)CO)C(=O)c2cc(NS(=O)(=O)c3ccccc3)ccc2O1,0,3,2,16*,2
O=C(CCN1CCCCC1)N[C@H]1CC[C@H](CCNC(=O)c2cc(Cl)cc(Cl)c2)O[C@H]1CO,12,-5,8,3,2
CCOC(=O)c1c(NC(=O)c2ccno2)c2cc([N+](=O)[O-])ccc2n1C,9,nt,84*,-2,nt
CC(=O)Nc1ccc(OCCCN2CCC(C(O)(c3ccccc3)c3ccccc3)CC2)cc1,6,nt,34*,-4,nt
CCOC(=O)c1c(NC(=O)/C=C\C(=O)O)sc(C)c1-c1ccccc1,-3,6,-12,2,12
N#Cc1cccc(-c2ccc([C@@H]3[C@@H](CO)N4CCCCN(C(=O)Nc5ccc(F)cc5)C[C@@H]34)cc2)c1,3,nt,1,3,1
C[C@@H]1CN([C@H](C)CO)S(=O)(=O)c2ccc(C#CC3CCCCC3)cc2O[C@@H]1CN(C)C(=O)Cc1ccncc1,-3,45,12,1,-10
Cc1noc(C)c1NC(=O)Nc1ccc2c(c1)C(=O)N([C@@H](C)CO)C[C@H](C)[C@H](CN(C)Cc1ccncc1)O2,12,-24,-2,1,0
COc1ccc(NC(=O)Nc2ccc3c(c2)C(=O)N([C@H](C)CO)C[C@H](C)[C@@H](CN(C)Cc2ccncc2)O3)cc1,2,15,6,-3,3
CCN1C(=O)/C(=C2\C=Cc3cc(C)ccc3N2CC)OC1=S,nt,2,nt,nt,-6
SMILES,S100A4 MyoIIA,Statin myotox sup,DENV2 CPE rescue,SIRT5 block,PGC1a acetyl inh
CC(C)c1ccc(NC(=O)[C@H](Cc2c[nH]c3ccccc23)NC(=O)[C@@H]2Cc3ccccc3CN2)cc1,-2,-1,11,1,3
C[C@@H]1CN([C@@H](C)CO)C(=O)c2cccc(NC(=O)C3CC3)c2O[C@@H]1CN(C)C(=O)Nc1ccccc1,0,-4,-1,-5,nt
CSc1nsc(/C=C/Nc2ccc(Cl)cc2)c1C#N,nt,125*,nt,nt,4
CCCC(=O)Nc1ccc2c(c1)OC[C@@H](C)N(Cc1ccc(F)cc1)C[C@H](C)[C@@H](OC)CN(C)C2=O,0,15,1,4,-16
CCOC(=O)CCCCC(=O)c1[nH]c(=O)[nH]c1CSc1nc2ccccc2[nH]1,-1,95*,-3,1,17
COc1ccc(Cl)c2sc(N3CCN(C(=O)c4ccco4)CC3)nc12,-5,10,104*,1,nt
CC1(C)CNC(=O)c2sc(NC(=O)CN3CCOCC3)nc2C1,nt,108*,nt,nt,-3
N#C[C@@H]1[C@@H](c2ccc(C#Cc3ccccc3F)cc2)[C@H](CO)N1C(=O)C1CCC1,10,29,30*,2,-4
COC(=O)/C=C/c1cnc[nH]1,-1,9,51*,nt,-2
C[C@@H]1CN([C@@H](C)CO)C(=O)Cc2cc(NC(=O)C3CCCCC3)ccc2O[C@H]1CN(C)Cc1ccc(C(=O)O)cc1,2,-22,-4,0,2
O=C(N/N=C/c1ccccn1)c1cc(-c2ccc(Br)s2)[nH]n1,0,7,-3,18*,nt
C[C@H]1CN([C@@H](C)CO)C(=O)Cc2cc(NS(=O)(=O)c3cccs3)ccc2O[C@@H]1CN(C)Cc1ccc(-c2ccccc2)cc1,-6,14,?,15*,13
COc1ccc(NC(=S)NNc2ccc(S(=O)(=O)Nc3ccccc3C(=O)O)cc2[N+](=O)[O-])cc1,-6,nt,-5,17*,7
CN(C)C(=O)C[C@H]1CC[C@@H]2[C@H](COc3ccc(NC(=O)c4cnccn4)cc3C(=O)N2C)O1,-3,1,-6,0,3

# Screening data (PubChem BioAssay)
